Measurements taken from ChEMBL document CHEMBL4842372, “Discovery of ARD-2585 as an Exceptionally Potent and Orally Active PROTAC Degrader of Androgen Receptor for the Treatment of Advanced Prostate Cancer” (J Med Chem, 2021).
Calls of active or inactive are those of the source. The calls are words filed in the database; no cut-off is given here.

Tests used:
[1] = biological target: T1, Protein cereblon/Androgen receptor (Homo sapiens, UniProt P10275+Q96SW2); assay: Protac activity at CRBN/AR in human VCaP cells assessed as reduction in AR protein level at 100 nM after 3 hrs in presence of thalidomide by Western blot analysis
T1 sequence (P10275 whole entry, looked up): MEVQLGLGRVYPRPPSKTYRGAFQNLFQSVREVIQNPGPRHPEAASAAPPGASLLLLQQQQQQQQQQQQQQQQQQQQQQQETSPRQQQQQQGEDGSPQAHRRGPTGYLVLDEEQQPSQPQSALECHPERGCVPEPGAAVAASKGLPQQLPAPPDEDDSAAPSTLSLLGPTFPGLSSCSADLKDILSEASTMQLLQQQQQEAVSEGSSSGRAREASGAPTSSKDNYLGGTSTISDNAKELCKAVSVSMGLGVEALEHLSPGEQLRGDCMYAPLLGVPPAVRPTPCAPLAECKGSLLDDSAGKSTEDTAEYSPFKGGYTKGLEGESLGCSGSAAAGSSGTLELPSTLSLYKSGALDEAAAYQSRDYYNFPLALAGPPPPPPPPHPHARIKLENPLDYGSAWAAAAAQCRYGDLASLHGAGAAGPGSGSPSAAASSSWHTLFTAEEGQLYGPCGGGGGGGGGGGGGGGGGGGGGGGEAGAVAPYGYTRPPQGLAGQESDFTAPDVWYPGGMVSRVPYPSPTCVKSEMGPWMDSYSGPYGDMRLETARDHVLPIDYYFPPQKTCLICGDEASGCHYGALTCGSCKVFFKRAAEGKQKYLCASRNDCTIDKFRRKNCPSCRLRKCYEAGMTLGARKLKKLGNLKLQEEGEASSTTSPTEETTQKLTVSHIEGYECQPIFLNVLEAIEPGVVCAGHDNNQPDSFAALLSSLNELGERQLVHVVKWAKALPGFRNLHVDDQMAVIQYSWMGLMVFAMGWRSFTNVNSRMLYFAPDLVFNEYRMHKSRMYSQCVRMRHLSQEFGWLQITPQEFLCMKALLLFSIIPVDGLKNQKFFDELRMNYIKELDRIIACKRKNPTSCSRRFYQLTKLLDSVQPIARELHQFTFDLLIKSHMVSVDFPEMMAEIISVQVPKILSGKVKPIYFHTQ
T1 sequence (Q96SW2 whole entry, looked up): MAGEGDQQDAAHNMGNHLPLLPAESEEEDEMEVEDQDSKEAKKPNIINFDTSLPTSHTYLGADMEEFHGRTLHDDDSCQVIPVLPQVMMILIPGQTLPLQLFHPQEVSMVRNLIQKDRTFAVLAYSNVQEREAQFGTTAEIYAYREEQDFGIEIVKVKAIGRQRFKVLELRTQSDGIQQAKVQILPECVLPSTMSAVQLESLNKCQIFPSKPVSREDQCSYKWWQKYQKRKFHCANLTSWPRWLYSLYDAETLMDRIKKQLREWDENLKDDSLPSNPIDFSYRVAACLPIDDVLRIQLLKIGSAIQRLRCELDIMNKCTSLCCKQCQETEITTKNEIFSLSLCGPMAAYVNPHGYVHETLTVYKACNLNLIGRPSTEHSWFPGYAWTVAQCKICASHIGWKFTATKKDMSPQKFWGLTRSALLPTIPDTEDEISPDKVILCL

[2] = test system: Protein cereblon/Androgen receptor (Homo sapiens), P10275+Q96SW2 [T878A]; assay: Protac activity at CRBN/AR T878A mutant in human LNCaP cells assessed as maximal AR degradation at 0.3 nM after 24 hrs by Western blot analysis relative to control; type: cell-based
In short: (§1)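 Western blot of AR after 24 h exposure to a concentration series in ATCC-derived cells, all with 10% FBS at 37 °C and 5% CO2: LNCaP and 22Rv1 in RPMI1640, VCaP in DMEM with Glutamax, MDA-PCa-2b in F-12K. Lysis in RIPA with protease and phosphatase inhibitors, then 4–12% SDS-PAGE and PVDF transfer. Band minus background is normalised to GAPDH.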

[3] = Drug distribution in CB17:SCID mouse xenografted with human VCaP cells assessed as liver to plasma ratio at 20 mg/kg, po measured at 24 hrs by LCMS analysis; type: ADME, organism-based
In short: (§2)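 Tumor-bearing male CB17 SCID mice (VCaP xenografts) given one 20 mg/kg oral dose in 100% PEG200, three mice per time point; plasma, tumor, liver, kidney, prostate and heart taken at 1, 6 and 24 h; tissues homogenised in water/acetonitrile, protein precipitated with cold acetonitrile, drug quantified by LC–MS/MS; ratios are tissue over plasma level.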

[4] = biological target: T1, Protein cereblon/Androgen receptor; assay: Protac activity at CRBN/AR in human VCaP cells assessed as reduction in AR protein level at 100 nM after 3 hrs in presence of N-((1r,4r)-4-((3-chloro-4-cyanophenyl)(methyl)amino)cyclohexyl)-4-(4-methylpiperazin-1-yl)benzamide by Western blot analysis
[5] = test system: Protein cereblon/Androgen receptor (Homo sapiens), P10275+Q96SW2 [T878A]; assay: Protac activity at CRBN/AR T878A mutant in human LNCaP cells assessed as reduction in AR protein level at 100 nM after 3 hrs in presence of thalidomide by Western blot analysis
[6] = biological target: T1, Protein cereblon/Androgen receptor; assay: Protac activity at CRBN/AR in human VCaP cells assessed as reduction in AR protein level at 100 nM after 3 hrs in presence of MLN4924 by Western blot analysis
[7] = biological target: T1, Protein cereblon/Androgen receptor; assay: Protac activity at CRBN/AR in human VCaP cells assessed as reduction in AR protein level at 3 nM after 24 hrs by Western blot analysis relative to control; type: cell-based
In short: as §1

[8] = Drug distribution in CB17:SCID mouse xenografted with human VCaP cells assessed as prostate gland to plasma ratio at 20 mg/kg, po measured at 1 hrs by LCMS analysis; type: ADME, organism-based
In short: as §2

[9] = Drug distribution in CB17:SCID mouse xenografted with human VCaP cells assessed as heart to plasma ratio at 20 mg/kg, po measured at 24 hrs by LCMS analysis; type: ADME, organism-based
In short: as §2

[10] = biological target: T1, Protein cereblon/Androgen receptor; assay: Protac activity at CRBN/AR in human 22Rv1 cells assessed as reduction in AR protein level at 0.1 nM after 24 hrs by Western blot analysis relative to control; type: cell-based
In short: as §1

[11] = Drug distribution in heart of CB17:SCID mouse xenografted with human VCaP cells at 20 mg/kg, po measured at 1 hrs by LCMS analysis; type: ADME, organism-based; settings: read-out: Drug uptake
In short: as §2

[12] = Drug distribution in kidney of CB17:SCID mouse xenografted with human VCaP cells at 20 mg/kg, po measured at 1 hrs by LCMS analysis; type: ADME, organism-based; settings: read-out: Drug uptake
In short: as §2

[13] = test system: LNCaP; assay: Growth inhibition of human LNCaP cells carrying AR T878A mutant assessed as cell viability by WST-8 assay; type: functional, cell-based
[14] = Drug distribution in heart of CB17:SCID mouse xenografted with human VCaP cells at 20 mg/kg, po measured at 6 hrs by LCMS analysis; type: ADME, organism-based; settings: read-out: Drug uptake
In short: as §2

[15] = test system: VCaP; assay: Antitumor activity against human VCaP cells xenografted in CB17:SCID mouse assessed as tumor growth inhibition at 20 mg/kg, po treated for 37 days relative to control; type: functional; settings: 888 h, time 37 day, read-out: TGI
[16] = test system: VCaP; assay: Growth inhibition of human VCaP cells assessed as cell viability by WST-8 assay; type: functional, cell-based
[17] = Drug distribution in plasma of CB17:SCID mouse xenografted with human VCaP cells at 20 mg/kg, po measured at 1 hrs by LCMS analysis; type: ADME, organism-based
In short: as §2

[18] = test system: VCaP; assay: Antitumor activity against human VCaP cells xenografted in CB17:SCID mouse assessed as tumor growth inhibition at 40 mg/kg, po treated for 37 days relative to control; type: functional; settings: 888 h, time 37 day, read-out: TGI
[19] = test system: VCaP; assay: Potency index, ratio of ARV-110 IC50 to compound IC50 for reduction in AR degradation human VCaP cells after 24 hrs by Western blot analysis; type: functional
[20] = Drug distribution in CB17:SCID mouse xenografted with human VCaP cells assessed as prostate gland to plasma ratio at 20 mg/kg, po measured at 6 hrs by LCMS analysis; type: ADME, organism-based
In short: as §2

[21] = Drug distribution in tumor of CB17:SCID mouse xenografted with human VCaP cells at 20 mg/kg, po measured at 1 hrs by LCMS analysis; type: ADME, organism-based, Neoplasm; settings: read-out: Drug uptake
In short: as §2

[22] = biological target: T1, Protein cereblon/Androgen receptor; assay: Protac activity at CRBN/AR in human VCaP cells assessed as reduction in AR protein level at 100 nM after 3 hrs in presence of MG-132 by Western blot analysis
[23] = Drug distribution in heart of CB17:SCID mouse xenografted with human VCaP cells at 20 mg/kg, po measured at 24 hrs by LCMS analysis; type: ADME, organism-based; settings: read-out: Drug uptake
In short: as §2

[24] = Drug distribution in plasma of CB17:SCID mouse xenografted with human VCaP cells at 20 mg/kg, po measured at 6 hrs by LCMS analysis; type: ADME, organism-based
In short: as §2

[25] = Drug distribution in CB17:SCID mouse xenografted with human VCaP cells assessed as kidney to plasma ratio at 20 mg/kg, po measured at 6 hrs by LCMS analysis; type: ADME, organism-based
In short: as §2

[26] = biological target: T1, Protein cereblon/Androgen receptor; assay: Protac activity at CRBN/AR in human MDA-PCa-2b cells assessed as reduction in AR protein level at 1 nM after 24 hrs by Western blot analysis relative to control; type: cell-based
In short: as §1

[27] = Potency index, ratio of ARV-110 IC50 to compound IC50 for reduction in AR degradation human MDA-PCa-2b cells after 24 hrs by Western blot analysis relative to control; type: functional
[28] = test system: Protein cereblon/Androgen receptor (Homo sapiens), P10275+Q96SW2 [T878A]; assay: Protac activity at CRBN/AR T878A mutant in human LNCaP cells assessed as reduction in AR protein level at 3 nM after 24 hrs by Western blot analysis relative to control; type: cell-based
In short: as §1

## CN(c1ccc(C#N)c(Cl)c1)[C@H]1CC[C@H](NC(=O)c2ccc(N3CCN(C4CN(c5ccc6c(c5)C(=O)N(C5CCC(=O)NC5=O)C6=O)C4)CC3)cc2)CC1 (stereo partly drawn)
[1]
  Activity: inactive
[2]
  Emax: > 95%
[3]
  Kp at 24 h: 32.1
[4]
  Activity: inactive
[5]
  Activity: inactive
[6]
  Activity: inactive
[7]
  inhibition: 80%
[8]
  Kp at 1 h: 0.4
[9]
  Kp at 24 h: 3.2
[10]
  inhibition: > 80%
[11]
  concentration at 1 h: 210 ng/g
[12]
  concentration at 1 h: 437 ng/g
[13]
  IC50: 16.2 nM
[14]
  concentration at 6 h: 339 ng/g
[15]
  inhibition in vivo at 20 mg/kg: 74.3%
[16]
  IC50: 1.5 nM
[17]
  concentration at 1 h: 70 ng/mL
[18]
  inhibition in vivo at 40 mg/kg: 65.9%
[19]
  Ratio: 30
[20]
  Kp at 6 h: 0.6
[21]
  concentration at 1 h: 47 ng/g
[22]
  Activity: inactive
[23]
  concentration at 24 h: 683 ng/g
[24]
  concentration at 6 h: 87 ng/mL
[25]
  Kp at 6 h: 4.9
[26]
  inhibition: > 80%
[27]
  Ratio: 1000
[28]
  inhibition: 80%
